In ChEMBL document CHEMBL3124843, “Synthesis, cytostatic, antimicrobial, and anti-HCV activity of 6-substituted 7-(het)aryl-7-deazapurine ribonucleosides” (J Med Chem, 2014):
Active and inactive are the calls of the source. No rule for the calls is given here.

Legend:
HCT-116 [1] = assay: Cytostatic activity against p53-deficient human HCT116 cells after 72 hrs by MTT assay; type: functional, cell-based; settings: HCT-116, 72 h
Summary of the method: (§1)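 IC50 is the concentration that cuts cell growth by 50%, read by quantitative metabolic MTT staining after a 3-day treatment. The resistant sublines were made by raising the concentration of the cytotoxic drug step by step. CEM-DNR-bulk (daunorubicin-selected) stably overexpresses mrp-1. K562-TAX (paclitaxel-selected) expresses only mdr-1. HCT116p53−/− carries null p53 alleles. BJ and MRC-5 are nonmalignant fibroblasts.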

[2] = Antiproliferative activity against human HeLaS3 cells after 72 hrs by XTT assay; type: functional, cell-based; settings: HeLa S3, 72 h
Summary of the method: (§2)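 Antiproliferative test on HL-60 promyelocytic leukemia and HeLa S3 cervical carcinoma cells growing in liquid suspension.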

Pseudomonas aeruginosa [3] = assay: Antibacterial activity against Pseudomonas aeruginosa CCM 3955 after 24 hrs; type: functional, organism-based
[4] = Cytotoxicity against human HuH7 cells infected with Hepatitis C virus subtype 1b; type: cell-based, Huh-7
Hepatitis C virus [5] = assay: Antiviral activity against Hepatitis C virus subtype 2a infected in human HuH7 cells; type: functional, organism-based, Hepacivirus hominis; settings: genotype 2a, Huh-7
[6] = Cytostatic activity against human CEM-DNR-bulk cells after 72 hrs by MTT assay; type: functional, cell-based; summary of the method: as §1
Escherichia coli [7] = assay: Antibacterial activity against Escherichia coli CCM 3954 after 24 hrs; type: functional, organism-based
K562 [8] = assay: Cytostatic activity against human K562 cells after 72 hrs by MTT assay; type: functional, cell-based; settings: K562, 72 h; summary of the method: as §1
K562 [9] = assay: Cytostatic activity against paclitaxel-resistant human K562 cells after 72 hrs by MTT assay; type: functional, cell-based; settings: K562, 72 h; summary of the method: as §1
HepG2 = assay: Antiproliferative activity against human HepG2 cells after 72 hrs by XTT assay; type: functional, cell-based; settings: HepG2, 72 h
CCRF-CEM [10] = assay: Mitotic arrest in human CCRF-CEM cells assessed as pH3Ser10-positive cells at IC50 after 24 hrs by propidium iodide staining-based flow cytometric analysis (reference value: 1.4%); type: functional
HCT-116 [11] = assay: Cytostatic activity against human HCT116 cells after 72 hrs by MTT assay; type: functional, cell-based; settings: HCT-116, 72 h; summary of the method: as §1
Enterococcus faecalis = assay: Antibacterial activity against Enterococcus faecalis CCM 4224 after 24 hrs; type: functional, organism-based
CCRF-CEM [12] = assay: Cytostatic activity against human CCRF-CEM cells after 72 hrs by MTT assay; type: functional, cell-based; summary of the method: as §1
Escherichia coli [13] = assay: Antibacterial activity against multi-resistant Escherichia coli C/16702 after 24 hrs; type: functional, organism-based
Staphylococcus aureus [14] = assay: Antibacterial activity against Staphylococcus aureus CCM 3953 after 24 hrs; type: functional, organism-based
Pseudomonas aeruginosa [15] = assay: Antibacterial activity against multi-resistant Pseudomonas aeruginosa A/16575 after 24 hrs; type: functional, organism-based
Candida tropicalis = assay: Antifungal activity against Candida tropicalis after 48 hrs; type: functional, organism-based
Staphylococcus aureus [16] = assay: Antibacterial activity against methicillin-resistant Staphylococcus aureus MRSA 4591 after 24 hrs; type: functional, organism-based
[17] = Cytotoxicity against human HuH7 cells infected with Hepatitis C virus subtype 2a; type: cell-based, Huh-7
MRC5 = assay: Cytostatic activity against human MRC5 cells after 72 hrs by MTT assay; type: ADME, cell-based; settings: MRC5, 72 h; summary of the method: as §1
Candida albicans = assay: Antifungal activity against Candida albicans after 48 hrs; type: functional, organism-based
CCRF-CEM [18] = assay: Cell cycle arrest in human CCRF-CEM cells assessed as accumulation at sub-G1 phase at IC50 after 24 hrs by propidium iodide staining-based flow cytometric analysis (reference value: 9.6%); type: functional
A549 = assay: Cytostatic activity against human A549 cells after 72 hrs by MTT assay; type: functional, cell-based; settings: A549, 72 h; summary of the method: as §1
Hepatitis C virus [19] = assay: Antiviral activity against Hepatitis C virus subtype 1b infected in human HuH7 cells; type: functional, organism-based, Hepacivirus hominis; settings: genotype 1b, Huh-7
HL-60 = assay: Antiproliferative activity against human HL60 cells after 72 hrs by XTT assay; type: functional, cell-based; settings: HL-60, 72 h; summary of the method: as §2
[20] = test system: Staphylococcus haemolyticus; assay: Antibacterial activity against methicillin-resistant Staphylococcus haemolyticus A/16568 after 24 hrs; type: functional, organism-based
Pichia kudriavzevii = assay: Antifungal activity against Candida crusei after 48 hrs; type: functional, organism-based
BJ = assay: Cytostatic activity against human BJ cells after 72 hrs by MTT assay; type: ADME, cell-based; summary of the method: as §1
Candida parapsilosis = assay: Antifungal activity against Candida parapsilosis after 48 hrs; type: functional, organism-based

SMILES | IC50 (HCT-116 [1]) | IC50 [2] | Activity (Pseudomonas aeruginosa [3]) | CC50 [4] | EC50 (Hepatitis C virus [5]) | IC50 [6] | Activity (Escherichia coli [7]) | IC50 (K562 [8]) | IC50 (K562 [9]) | IC50 (HepG2) | IC50 (HCT-116 [11]) | Activity (Enterococcus faecalis) | IC50 (CCRF-CEM [12]) | Activity (Escherichia coli [13]) | Activity (Staphylococcus aureus [14]) | Activity (Pseudomonas aeruginosa [15]) | Activity (Candida tropicalis) | Activity (Staphylococcus aureus [16]) | CC50 [17] | IC50 (MRC5) | further results
COc1ncnc2c1c(-c1ccco1)cn2[C@@H]1O[C@H](CO)[C@@H](O)[C@H]1O | 40 nM | 1020 nM | inactive | > 44000 nM | 30 nM | 160 nM | inactive | 60 nM | 380 nM | 300 nM | 40 nM | inactive | 20 nM | inactive | inactive | inactive | inactive | inactive | > 44000 nM | 1700 nM | Activity (CCRF-CEM [10]): 1.4%; Activity (Candida albicans): inactive; Activity (CCRF-CEM [18]): 6.8%; IC50 (A549): 30 nM; EC50 (Hepatitis C virus [19]): 20 nM; IC50 (HL-60): 100 nM; Activity [20]: inactive; Activity (Pichia kudriavzevii): inactive; IC50 (BJ): 430 nM; Activity (Candida parapsilosis): inactive
Nc1nc2c(c(-c3ccsc3)cn2[C@@H]2O[C@H](CO)[C@@H](O)[C@H]2O)c(=O)[nH]1 | > 20000 nM | > 20000 nM | inactive | > 44000 nM | > 44000 nM | > 20000 nM | inactive | > 20000 nM | 18300 nM | > 20000 nM | > 20000 nM | inactive | > 20000 nM | inactive | inactive | inactive | inactive | inactive | > 44000 nM | > 100000 nM | Activity (Candida albicans): inactive; IC50 (A549): > 20000 nM; EC50 (Hepatitis C virus [19]): > 44000 nM; IC50 (HL-60): > 20000 nM; Activity [20]: inactive; Activity (Pichia kudriavzevii): inactive; IC50 (BJ): > 100000 nM; Activity (Candida parapsilosis): inactive
Cc1nc(N)c2c(-c3ccco3)cn([C@@H]3O[C@H](CO)[C@@H](O)[C@H]3O)c2n1 | > 20000 nM | > 20000 nM | inactive | > 44000 nM | > 44000 nM | > 20000 nM | inactive | > 20000 nM | > 20000 nM | > 20000 nM | > 20000 nM | inactive | > 100000 nM | inactive | inactive | inactive | inactive | inactive | > 44000 nM | > 100000 nM | Activity (Candida albicans): inactive; IC50 (A549): > 20000 nM; EC50 (Hepatitis C virus [19]): > 44000 nM; IC50 (HL-60): > 20000 nM; Activity [20]: inactive; Activity (Pichia kudriavzevii): inactive; IC50 (BJ): > 100000 nM; Activity (Candida parapsilosis): inactive
Cc1ncnc2c1ccn2[C@@H]1O[C@H](CO)[C@@H](O)[C@H]1O | 60 nM | 20 nM | inactive | 230 nM | 20 nM | 50 nM | inactive | 10 nM | 50 nM | 60 nM | 30 nM | inactive | 10 nM | inactive | inactive | inactive | inactive | inactive | 120 nM | 90 nM | Activity (Candida albicans): inactive; IC50 (A549): 30 nM; EC50 (Hepatitis C virus [19]): 20 nM; IC50 (HL-60): 20 nM; Activity [20]: inactive; Activity (Pichia kudriavzevii): inactive; IC50 (BJ): 70 nM; Activity (Candida parapsilosis): inactive
